{"source": "ChEMBL document CHEMBL1122228", "about": "“1-(Aminomethyl)-6,7-dihydroxytetralin derivatives: synthesis and assessment of dopamine-like effects” (1983)", "key": {"[1]": {"system": "Felis catus", "assay": "Inhibition of positive chronotropic response induced by stimulation of cardioaccelerator nerve of cat at 1 mg/kg (iv); Inactive", "assay_type": "functional, organism-based", "parameters": "dose 1 mg/kg", "in_short": "(§1)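 Cats of either sex, 4–6 kg, were anesthetized with intraperitoneal pentobarbital sodium (30 mg/kg) and pretreated with atropine sulfate (200 μg/kg) and hexamethonium bromide (10 mg/kg). They were intubated and ventilated, with the chest opened. Bipolar platinum electrodes were placed on the right postganglionic cardioaccelerator nerves, stimulated at 2 Hz for 30 s, 2-ms pulses, supramaximal 20–25 V. Heart rate was recorded. Compounds were given iv up to 1 mg/kg.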"}, "[2]": {"system": "Felis catus", "assay": "Active dose range of hypotensive effect in cat; range is 0.008-0.032 uM/kg.", "assay_type": "functional"}, "[3]": {"system": "Felis catus", "assay": "Inhibition of positive chronotropic response induced by stimulation of cardioaccelerator nerve of cat at 1 mg/kg (iv)", "assay_type": "functional", "in_short": "as §1"}, "[4]": {"system": "Felis catus", "assay": "Ability to lower arterial blood pressure in cat at 1.7 umol/kg", "assay_type": "functional, Artery", "in_short": "(§2)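 Cats of either sex, 4–6 kg, anesthetized with intraperitoneal pentobarbital sodium (30 mg/kg), intubated and ventilated by respirator. Arterial blood pressure and heart rate were monitored. Test doses ranged from 0.5 to 1.0 mg/kg.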"}, "[5]": {"system": "Felis catus", "assay": "Ability to lower arterial blood pressure in cat at 3.4 umol/kg", "assay_type": "functional, Artery", "in_short": "as §2"}}, "note": "Active and inactive are the calls of the source. The rule behind the calls is not given here."}
{"smiles": "CC(C)NCC1CCCc2cc(O)c(O)cc21", "note": "(stereo unspecified)", "values": [{"measurement": "Activity", "setting": "[1]", "result": "inactive"}]}
{"smiles": "CN1CCc2cccc3c2[C@H]1Cc1ccc(O)c(O)c1-3", "note": "[APOMORPHINE]", "values": [{"measurement": "Dose range", "setting": "[2]", "result": 0.032, "unit": "µM/kg"}, {"measurement": "ED50", "setting": "[3]", "result": 0.022, "unit": "µmol/kg"}]}
{"smiles": "CNCC1CCCc2cc(O)c(O)cc21", "note": "(stereo unspecified)", "values": [{"measurement": "Activity", "setting": "[1]", "result": "inactive"}]}
{"smiles": "CCCNCC1CCCc2cc(O)c(O)cc21", "note": "(stereo unspecified)", "values": [{"measurement": "Activity", "setting": "[1]", "result": "inactive"}]}
{"smiles": "Br.CN(C)CC1CCCc2cc(O)c(O)cc21", "note": "(stereo unspecified)", "values": [{"measurement": "BP", "setting": "[4]", "result": 31.5, "unit": "mmHg"}, {"measurement": "BP", "setting": "[5]", "result": 34.5, "unit": "mmHg"}, {"measurement": "Activity", "setting": "[1]", "result": "inactive"}]}
{"smiles": "CCN(CC)CC1CCCc2cc(O)c(O)cc21", "note": "(stereo unspecified)", "values": [{"measurement": "Activity", "setting": "[1]", "result": "inactive"}]}
{"smiles": "CC(C)N(C)CC1CCCc2cc(O)c(O)cc21", "note": "(stereo unspecified)", "values": [{"measurement": "Activity", "setting": "[1]", "result": "inactive"}]}
{"smiles": "CCNCC1CCCc2cc(O)c(O)cc21", "note": "(stereo unspecified)", "values": [{"measurement": "Activity", "setting": "[1]", "result": "inactive"}]}
